Calls of active or inactive are those of the source. The rule behind the calls is not given here.
Experiments:
[1] = target: T1, Nitric oxide synthase, inducible (Mus musculus) (UniProt P29477); assay: Inhibition of iNOS in mouse macrophages assessed as reduction in LPS-induced nitric oxide production at 50 uM incubated for overnight by griess assay relative to control
T1 sequence (whole entry): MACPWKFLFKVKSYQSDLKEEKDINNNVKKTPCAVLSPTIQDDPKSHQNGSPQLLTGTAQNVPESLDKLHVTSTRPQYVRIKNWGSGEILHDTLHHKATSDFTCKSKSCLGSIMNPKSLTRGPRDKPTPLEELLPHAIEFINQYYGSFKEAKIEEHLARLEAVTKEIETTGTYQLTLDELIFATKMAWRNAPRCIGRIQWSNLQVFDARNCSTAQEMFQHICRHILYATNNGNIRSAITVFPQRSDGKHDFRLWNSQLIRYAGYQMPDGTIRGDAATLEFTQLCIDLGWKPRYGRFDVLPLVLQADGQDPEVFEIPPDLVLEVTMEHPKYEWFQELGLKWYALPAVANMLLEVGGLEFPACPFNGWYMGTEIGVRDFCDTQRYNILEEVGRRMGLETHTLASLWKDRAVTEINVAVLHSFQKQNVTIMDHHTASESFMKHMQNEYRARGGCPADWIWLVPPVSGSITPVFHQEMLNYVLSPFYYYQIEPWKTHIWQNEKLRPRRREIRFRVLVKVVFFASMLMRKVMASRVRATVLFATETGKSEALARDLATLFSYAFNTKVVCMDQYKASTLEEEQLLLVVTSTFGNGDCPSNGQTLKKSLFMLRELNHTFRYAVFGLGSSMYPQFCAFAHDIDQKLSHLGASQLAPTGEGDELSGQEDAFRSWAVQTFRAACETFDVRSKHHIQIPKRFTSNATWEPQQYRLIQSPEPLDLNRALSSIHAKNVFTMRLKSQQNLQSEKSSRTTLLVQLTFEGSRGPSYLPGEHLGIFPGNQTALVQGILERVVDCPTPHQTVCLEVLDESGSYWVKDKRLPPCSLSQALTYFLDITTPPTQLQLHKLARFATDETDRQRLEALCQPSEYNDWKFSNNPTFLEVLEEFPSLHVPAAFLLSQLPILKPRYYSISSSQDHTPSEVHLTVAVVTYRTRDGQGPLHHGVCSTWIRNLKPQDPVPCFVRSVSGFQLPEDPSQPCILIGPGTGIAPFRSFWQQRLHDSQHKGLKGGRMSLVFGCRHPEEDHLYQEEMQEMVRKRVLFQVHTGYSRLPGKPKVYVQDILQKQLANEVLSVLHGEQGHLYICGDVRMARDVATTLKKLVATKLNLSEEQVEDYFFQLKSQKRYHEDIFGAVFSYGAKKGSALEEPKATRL
Outline: (§1)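 Murine macrophages seeded at 4 x10^4 per well with compound at 50 or 100 µM, with or without LPS (100 ng/mL), overnight under standard conditions. Supernatant mixed 1:1 with Griess reagent and read at 570 nm. Nitrite quantified from a NaNO2 standard curve. Triplicates in three independent experiments.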

[2] = target: T2, Prostaglandin G/H synthase 1 (Bos taurus) (UniProt O62664); assay: Inhibition of bovine COX1 at 100 uM using arachidonic acid as substrate preincubated for 5 mins followed by substrate addition and measured after 5 mins by […]-based fluorescence assay relative to control
T2 sequence (whole entry): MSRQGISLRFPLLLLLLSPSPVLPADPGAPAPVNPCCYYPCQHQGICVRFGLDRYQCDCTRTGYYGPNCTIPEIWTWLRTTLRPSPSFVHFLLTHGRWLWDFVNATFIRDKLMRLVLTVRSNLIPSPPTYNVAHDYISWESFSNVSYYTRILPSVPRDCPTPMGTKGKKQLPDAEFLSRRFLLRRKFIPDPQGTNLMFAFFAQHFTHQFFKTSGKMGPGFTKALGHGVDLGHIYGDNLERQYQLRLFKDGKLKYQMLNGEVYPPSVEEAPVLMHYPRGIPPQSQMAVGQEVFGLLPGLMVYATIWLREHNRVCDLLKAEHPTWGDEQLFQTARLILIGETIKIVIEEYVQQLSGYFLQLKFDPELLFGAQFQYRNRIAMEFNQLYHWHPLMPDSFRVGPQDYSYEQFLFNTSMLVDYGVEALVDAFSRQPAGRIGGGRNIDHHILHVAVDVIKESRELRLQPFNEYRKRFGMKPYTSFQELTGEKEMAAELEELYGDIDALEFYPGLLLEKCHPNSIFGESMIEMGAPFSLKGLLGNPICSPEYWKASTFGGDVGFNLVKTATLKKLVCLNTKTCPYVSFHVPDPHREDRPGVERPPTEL
Outline: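 Bovine COX-1 preincubated 5 min in buffer with compound (100 µM) or SC-560 as reference. ADHP and arachidonic acid then added, and resorufin fluorescence read after 5 min (ex 530–540 / em 585–595 nm). Resorufin arises from ADHP reacting with the COX-derived PGG2.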

[3] = target: T3, Prostaglandin G/H synthase 2 (Homo sapiens, UniProt P35354); assay: Inhibition of human recombinant COX-2 using arachidonic acid as substrate preincubated for 15 mins followed by substrate addition and measured after 5 mins by […]-based fluorescence assay
T3 sequence (P35354 whole entry): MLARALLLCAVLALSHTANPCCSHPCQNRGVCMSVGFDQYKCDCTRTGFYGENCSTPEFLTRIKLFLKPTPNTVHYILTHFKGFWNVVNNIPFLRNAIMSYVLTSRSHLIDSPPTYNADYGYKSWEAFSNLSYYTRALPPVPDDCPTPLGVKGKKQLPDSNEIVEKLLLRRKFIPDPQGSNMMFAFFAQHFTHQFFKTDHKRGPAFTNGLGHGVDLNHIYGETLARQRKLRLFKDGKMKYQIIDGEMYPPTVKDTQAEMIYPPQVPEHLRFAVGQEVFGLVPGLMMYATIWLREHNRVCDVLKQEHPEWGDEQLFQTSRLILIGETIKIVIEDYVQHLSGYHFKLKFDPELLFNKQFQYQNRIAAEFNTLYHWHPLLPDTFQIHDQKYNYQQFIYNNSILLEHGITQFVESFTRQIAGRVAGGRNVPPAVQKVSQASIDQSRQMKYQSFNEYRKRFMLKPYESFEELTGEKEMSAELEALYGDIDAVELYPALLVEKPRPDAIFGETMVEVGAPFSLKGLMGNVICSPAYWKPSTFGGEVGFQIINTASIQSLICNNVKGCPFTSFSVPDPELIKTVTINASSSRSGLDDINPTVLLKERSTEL
Outline: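 Human recombinant COX-2 preincubated 15 min in buffer with compound (100 µM) or DuP-697 as reference. ADHP and arachidonic acid then added, and resorufin fluorescence read after 5 min (ex 530–540 / em 585–595 nm).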

Rattus norvegicus = assay: Antiinflammatory activity in Wistar rat assessed as inhibition of carrageenan-induced paw edema formation at 100 mg/kg, po administered 1 hr before carrageenan stimulation and measured after up to 6 hrs relative to control; assay type: functional
Outline: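 Male Wistar rats (250–300 g), N = 5 per group, dosed orally 1 h before 0.1 mL of 1% carrageenan in physiological saline was injected into the right paw. Paw volume was read by plethysmometer at 0, 1, 2, 3, 4, 5 and 6 h. Edema was taken as the right-minus-left paw volume difference. % inhibition = (untreated − treated)/untreated × 100 at each time point.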

[4] = Selectivity index, ratio of inhibition of human recombinant COX-2 at 100 uM to inhibition of bovine COX-1 at 100 uM
Outline: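 SI is COX-2/COX-1 activity ratio. Percent inhibition at 100 µM: human recombinant COX-2 (15 min preincubation) and bovine COX-1 (5 min preincubation). Fluorometric ADHP/arachidonic acid read-out after 5 min.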

[5] = Cytotoxicity against mouse RAW264.7 cells assessed as cell viability at 500 uM measured after 24 hrs by MTT assay relative to control; assay type: cell-based; settings: read-out: Activity
Outline: (§2)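 RAW 264.7 murine macrophages grown in RPMI-1640 with 10% heat-inactivated FBS at 37 °C, 5% CO2. Cells seeded at 4 x10^4 per well and exposed 24 h to 0–500 µM compound (DMSO 0.2% final). Medium replaced with 0.5 mg/mL MTT for 4 h, formazan dissolved in isopropanol, absorbance read at 570 nm. Triplicates in three independent experiments.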

[6] = target: T1, Nitric oxide synthase, inducible (Mus musculus); assay: Inhibition of iNOS in mouse macrophages assessed as reduction in LPS-induced nitric oxide production at 100 uM incubated for overnight by griess assay relative to control; outline: as §1
[7] = Cytotoxicity against mouse RAW264.7 cells assessed as cell viability at 100 uM measured after 24 hrs by MTT assay relative to control; assay type: cell-based; settings: read-out: Activity; outline: as §2
RAW264.7 = assay: Cytotoxicity against mouse RAW264.7 cells assessed as reduction in cell viability at 500 uM measured after 24 hrs by MTT assay; assay type: cell-based; settings: raw264.7, 24 h; outline: as §2

SMILES | inhibition [1] | inhibition [2] | IC50 [3] | inhibition (Rattus norvegicus) | Selectivity Index [4] | viability at 24 h, 500 µM [5] | inhibition [6] | viability at 24 h, 100 µM [7] | inhibition in vivo at 100 mg/kg (Rattus norvegicus) | Activity (RAW264.7)
Nc1ccc(-n2c(-c3ccc(Cl)cc3)nc3ccccc32)cc1 | 24.9% | 39% | 193 µM | Active | 1.15 | ≥ 80% | 52.2% | > 90% | – | –
O=[N+]([O-])c1ccc(-c2nc3ccccc3n2-c2ccc([N+](=O)[O-])cc2)cc1 | 22.4% | 29.3% | – | – | 1.63 | ≤ 90% | 33.8% | ≤ 90% | 42% | –
CC(=O)Nc1ccc(-n2c(-c3ccc(Br)cc3)nc3ccccc32)cc1 | 77.3% | 48.7% | – | Active | 0.58 | – | 83.6% | > 90% | – | –
N#Cc1ccc(-c2nc3ccccc3n2-c2ccc([N+](=O)[O-])cc2)cc1 | 24.4% | 29% | – | Active | 1.63 | – | 46% | > 90% | – | Toxic
O=C(O)c1ccc(-c2nc3ccccc3n2-c2ccc([N+](=O)[O-])cc2)cc1 | 32.6% | 31% | – | Active | 1.06 | – | 46.2% | > 90% | – | Toxic
CC(C)Cc1ccc(C(C)C(=O)O)cc1 (centres undefined) [IBUPROFEN] | 82.1% | 56.6% | – | – | – | – | 83.7% | – | 42% | –
O=[N+]([O-])c1ccc(-n2c(-c3ccccc3)nc3ccccc32)cc1 | 38.1% | 40.6% | 162 µM | Active | 1.05 | – | 44% | > 90% | – | Toxic
O=[N+]([O-])c1ccc(-n2c(-c3ccc(Br)cc3)nc3ccccc32)cc1 | 46.5% | 18.3% | 102 µM | – | 2.77 | – | 45.8% | > 90% | 42% | Toxic
O=[N+]([O-])c1ccc(-n2c(-c3ccc(Cl)cc3)nc3ccccc32)cc1 | 53.2% | 17.6% | – | Active | 1.37 | – | 53.9% | > 90% | – | Toxic
Nc1ccc(-n2c(-c3ccc(Br)cc3)nc3ccccc32)cc1 | 62.5% | 62.3% | – | Active | 0.11 | ≥ 80% | 74.2% | > 90% | – | –
Nc1ccc(-c2nc3ccccc3n2-c2ccc(N)cc2)cc1 | 42.5% | 29.7% | 173 µM | Active | 1.55 | ≥ 80% | 44.1% | > 90% | – | –
CC(=O)Nc1ccc(-n2c(-c3ccc(Cl)cc3)nc3ccccc32)cc1 | 75.9% | 47.4% | – | Active | 0.51 | – | 86.4% | > 90% | – | –
Cc1ccc(-c2ncc(Cl)cc2-c2ccc(S(C)(=O)=O)cc2)cn1 [ETORICOXIB] | 79.8% | 23.4% | – | – | 2.68 | – | 87.3% | – | 35% | –
CC(=O)Nc1ccc(-c2nc3ccccc3n2-c2ccc(NC(C)=O)cc2)cc1 | 10.1% | 59.5% | – | Active | 0.53 | – | 15.3% | > 90% | – | –

— ChEMBL document CHEMBL4627345, “Anti-inflammatory effect and inhibition of nitric oxide production by targeting COXs and iNOS enzymes with the 1,2-diphenylbenzimidazole pharmacophore” (Bioorg Med Chem, 2020)
